NPY-Y2 PAM-ag = potentiators or agonists of human neuropeptide Y receptor Y2; 220,000 tested, 0.45% active; P49146; activation, % at 3.6 µM; cells expressing NPY-Y2, potentiator/agonist read-out; in the data active = activation above about 27%;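 also: cells stimulated with NPY near EC25 plus isoproterenol at EC100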
Target sequence (P49146 whole entry, looked up): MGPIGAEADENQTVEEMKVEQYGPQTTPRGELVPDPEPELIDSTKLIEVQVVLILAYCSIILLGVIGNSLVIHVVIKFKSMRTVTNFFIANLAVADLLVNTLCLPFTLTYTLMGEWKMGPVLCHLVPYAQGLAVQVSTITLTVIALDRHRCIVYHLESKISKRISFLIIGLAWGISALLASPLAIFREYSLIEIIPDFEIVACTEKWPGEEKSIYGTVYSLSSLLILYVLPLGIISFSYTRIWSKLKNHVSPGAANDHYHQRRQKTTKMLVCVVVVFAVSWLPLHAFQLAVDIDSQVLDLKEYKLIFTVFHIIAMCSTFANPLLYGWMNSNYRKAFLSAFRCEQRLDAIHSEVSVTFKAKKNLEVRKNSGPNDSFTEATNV
NPY-Y1 antag = blocks the human neuropeptide Y Y1 receptor. P25929. HEK293-CNG Y1 cells, membrane potential fluorescence; NPY at EC95, then isoproterenol. inhibition, % at 3.6 µM. 200,000 tested, 1% active. AID 1040;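 active = inhibition above the campaign mean inhibition of all tested compounds plus 3 SD, cut at about 20% in these data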
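Material: HEK293 Y1/CNG channel cell line; also added: NPY (25 nM), isoproterenol (1 µM), Ro 20-1724 (25 µM); doses: one concentration, 3.6 µM, in 0.4% DMSO; schedule: compound incubation 1 h at room temperature, readout 45 min post-stimulation; technique: membrane potential fluorescence; measure: fluorescence ratio normalized to % inhibition between controls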
NPY-Y2 antag = antagonists of human neuropeptide Y receptor Y2 | AID 793 | 140,000 tested, 0.99% active | inhibition, % at 2.7 µM | NPY-Y2 expressing cells, antagonist mode; in the data active = inhibition above about 17%
NPY1 pot ag = human NPY-Y1 potentiation or agonism, primary screen. P25929. NPY-Y1 expressing cells, potentiator/agonist activation. activation, % at 3.6 µM. 220,000 tested, 0.37% active. AID 1304; in the data active = activation above about 33%, passing the limit was not always enough;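 also: cells stimulated with NPY at EC10 then isoproterenol at EC100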
NPY-Y1 antag ct = human NPY-Y1 antagonism in NPY-Y2 counter-screen | AID 1256 | 710 tested, 19% active | inhibition, % at 3.6 µM | cell-based NPY-Y1 antagonism counterscreen | shares compounds with NPY-Y2 antag; in the data active = inhibition above about 20%;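 also: cells challenged with NPY then isoproterenol with cAMP sensed through a CNG channel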
NPY2 antag conf = human NPY-Y2 antagonism, confirmation; shares compounds with NPY-Y2 antag; HEK293 NPY-Y2 CNG channel, membrane potential fluorescence; inhibition, % at 2.8 µM; 710 tested, 32% active; AID 1257;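 active = mean inhibition of triplicate wells above the hit cutoff set in the primary screen, cut at about 17% in these data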
Each line names hits and unclear results; the compound was inactive in the other large screens (follow-up assays come after a bar, where shown). An excerpt weighted towards active compounds, which were near 1.8% of everything screened.

O=C(NC1CCCCC1)C(c1cccnc1)N(CCc1ccccc1)C(=O)Cc1cccs1 (stereo unspecified)	NPY-Y2 antag 22.5 | NPY-Y1 antag ct inactive | NPY2 antag conf inactive
O=C(NCc1ccccc1F)c1ccc(S(=O)(=O)Nc2cccc(C(F)(F)F)c2)cc1	none
COCCn1c(-c2ccc(Cl)cc2)cnc1SCC(=O)NCc1cccs1	NPY-Y2 antag 18 | NPY-Y1 antag ct inactive | NPY2 antag conf inactive
CCC(=O)Nc1c2c(nn1-c1ccc(F)cc1)CS(=O)C2 (stereo unspecified)	none
CC(C)n1c(C(=O)OCC(=O)NCc2ccc3c(c2)OCO3)cc2sccc21	NPY-Y2 antag 22 | NPY-Y1 antag ct inactive | NPY2 antag conf inactive
CCN(CC)CCN(C)c1ccc(N2C(=O)C3CC=CCC3C2=O)cc1[N+](=O)[O-] (stereo unspecified)	none (no result: NPY-Y2 antag)
COc1ccc(N(CC(=O)Nc2cc([N+](=O)[O-])ccc2C)S(C)(=O)=O)cc1OC	none (no result: NPY-Y1 antag, NPY-Y2 antag)
N#Cc1nc(COc2cccc(Cl)c2)oc1N1CCN(c2ccccc2)CC1	NPY-Y2 antag 25 | NPY-Y1 antag ct inactive | NPY2 antag conf 20
CCCCC(=O)N/N=C/c1ccc(N2CCOCC2)c([N+](=O)[O-])c1	NPY-Y2 antag 21 | NPY-Y1 antag ct inactive | NPY2 antag conf 17
CCN(CC)CCCN1C(=O)c2oc3ccccc3c(=O)c2C1c1cccc(OC)c1OC (stereo unspecified)	NPY-Y2 antag 19 | NPY-Y1 antag ct inactive | NPY2 antag conf inactive
COc1ccc(Cn2nnnc2C(c2cccs2)N2CCN(c3ccccc3)CC2)cc1 (stereo unspecified)	NPY-Y2 antag 18.7 | NPY-Y1 antag ct inactive | NPY2 antag conf inactive
O=C(CC1C(=O)NCCN1Cc1cccc(Oc2ccccc2)c1)NCCCn1cccn1 (stereo unspecified)	none (no result: NPY-Y2 antag)
C/C(=N\OCC(=O)Nc1ccccc1Br)c1cccs1	none (no result: NPY-Y2 antag)
Cc1ccc(-c2nnc(/C=C/c3ccccc3)o2)cc1	NPY-Y2 antag 20 | NPY-Y1 antag ct inactive | NPY2 antag conf inactive
N#Cc1nc(-c2cccs2)oc1N1CCN(c2ccccc2)CC1	NPY-Y2 antag 18 | NPY-Y1 antag ct inactive | NPY2 antag conf inactive
Cc1nc(SC(C(=O)c2ccccc2)c2ccccc2)nc2ccccc12 (stereo unspecified)	none
Cc1ccc(CN2CCSc3ccc(C(=O)NCc4cccnc4)cc32)cc1	none (no result: NPY-Y2 antag)
Clc1ccc(OCCOCCOc2cccc3cccnc23)c(Br)c1	NPY-Y2 antag 18 | NPY-Y1 antag ct 24 | NPY2 antag conf 53
Cc1cc(C)n(-c2nc(C)nc(N)n2)n1	NPY-Y2 antag 20.2 | NPY-Y1 antag ct inactive | NPY2 antag conf inactive
Cc1nc(SC2CC(=O)N(c3ccccc3)C2=O)nc2c1CCCC2 (stereo unspecified)	NPY-Y2 antag 21 | NPY-Y1 antag ct inactive | NPY2 antag conf inactive
Cc1ccc(OCc2nnc(N)s2)cc1C	none (no result: NPY-Y1 antag, NPY-Y2 antag)
O=C(Cc1cccs1)N(c1ccc(F)cc1)C1(C(=O)NC2CCCCC2)CCCC1	none
Cc1ccc(-n2c(=O)c3sccc3n(Cc3cc(=O)n4cc(Cl)ccc4n3)c2=O)cc1F	none
COc1ccccc1Oc1ccc2c(c1)C(=O)N(c1ccc(O)cc1)C2=O	NPY-Y2 antag 18 | NPY-Y1 antag ct inactive | NPY2 antag conf inactive
CC(C)(C)c1ccc(C(=O)NNc2cc(Cl)cc(Cl)c2)cc1	none (no result: NPY-Y1 antag, NPY-Y2 antag)
Cc1ccc(NC(=S)/N=C(\N)Nc2nc(C)c3cc(C)ccc3n2)c(C)c1	NPY-Y2 antag 18 | NPY-Y1 antag ct inactive | NPY2 antag conf 20
CSc1nn2c(C(F)(F)F)cc(C(F)(F)F)nc2c1C(N)=O	none (no result: NPY-Y1 antag, NPY-Y2 antag)
COc1cc(/C=N/n2cnnc2)ccc1OCc1ccc(C)cc1	NPY-Y2 antag 40 | NPY-Y1 antag ct inactive | NPY2 antag conf 32
O=C(Cn1nnc2ccccc21)NNC(=S)NC1CCCCC1	none (no result: NPY-Y2 antag)
Cc1ccc(S(=O)(=O)NCC(=O)NCC(=O)OC(C(=O)NC(N)=O)C(C)C)cc1C (stereo unspecified)	none (no result: NPY-Y1 antag, NPY-Y2 antag)
CCN1CCN(C(=O)Nc2cccc(C(F)(F)F)c2)CC1	none
CC(C)CC(c1nnnn1Cc1ccco1)N1CCN(C2CCCC2)CC1 (stereo unspecified)	NPY-Y2 antag 19 | NPY-Y1 antag ct inactive | NPY2 antag conf inactive
O=C(NC1CCCCC1)C(c1ccco1)N(Cc1cccnc1)C(=O)C1COc2ccccc2O1 (stereo unspecified)	NPY-Y2 antag 19 | NPY-Y1 antag ct inactive | NPY2 antag conf inactive
Cc1ccc(C(=O)NC2c3ccccc3-c3ccccc32)cc1	NPY-Y2 antag 19 | NPY-Y1 antag ct inactive | NPY2 antag conf inactive
Cc1cc(C)c(NC(=O)CSc2ccc3nnc(CCNC(=O)c4ccccc4)n3n2)c(C)c1	none
Cc1cccc(OCCCOc2cccc3cccnc23)c1C	NPY-Y2 antag 21 | NPY-Y1 antag ct inactive | NPY2 antag conf inactive
CNC(=O)NNC(=O)c1nc(-c2ccccc2)c(C)o1	none (no result: NPY-Y1 antag, NPY-Y2 antag)
O=C1CSC(c2nn(-c3ccccc3)cc2-c2cc3ccccc3oc2=O)N1Cc1ccco1 (stereo unspecified)	NPY-Y2 antag 18.1 | NPY-Y1 antag ct inactive | NPY2 antag conf inactive
COc1ccc(-c2cc(C(=O)Nc3ccc(Cl)cc3Cl)c3ccccc3n2)cc1OC	NPY-Y2 antag 124 | NPY-Y1 antag ct 133 | NPY2 antag conf active
CCN=C1S/C(=C\c2cc(OCC)c(O)cc2Br)C(=O)N1CC	NPY-Y2 antag 27 | NPY-Y1 antag ct 25 | NPY2 antag conf 43
CSC1=NCCN1S(=O)(=O)c1ccc(F)cc1	none (no result: NPY-Y2 antag)
CC(C)C1Cc2c(sc3[nH]c(=S)n(Cc4ccccc4)c(=O)c23)CO1 (stereo unspecified)	none
CCCCNC(=O)c1onc(CSc2ccc(F)c(F)c2)c1C(=O)O	NPY-Y2 antag 23 | NPY-Y1 antag ct inactive | NPY2 antag conf inactive
CSc1ccc(Cl)c(C(=O)NCCOc2cc(C)ccc2C(C)C)c1	NPY-Y2 antag 17 | NPY-Y1 antag ct inactive | NPY2 antag conf inactive
CCC(NC(=O)c1ccccc1NC(=O)c1ccccc1)C(=O)NNC(=O)c1cccnc1 (stereo unspecified)	none (no result: NPY-Y1 antag, NPY-Y2 antag)
Cc1ccc(C(C(=O)NC2CCCC2)N(C(=O)Cc2cccs2)c2ccc(C)c(C)c2)o1 (stereo unspecified)	NPY-Y2 antag 24 | NPY-Y1 antag ct inactive | NPY2 antag conf inactive
O=C(Nc1ccc(N2CCCCC2)cc1)c1ccc2ccccc2n1	none (no result: NPY-Y2 antag)
Cc1nc(-n2ncc(C#N)c2N)c2c3c(sc2n1)CCC3	none
O=C(COc1cc(F)ccc1[N+](=O)[O-])NCCCc1ccccc1	none (no result: NPY-Y2 antag)
CC(=O)Nc1ccc(NS(=O)(=O)c2c(Cl)cccc2Cl)cc1	none (no result: NPY-Y1 antag, NPY-Y2 antag)
COc1ccc(C(=O)C(CN2CCOCC2)c2ccccc2)cc1F (stereo unspecified)	NPY-Y2 antag 17.3 | NPY-Y1 antag ct inactive | NPY2 antag conf inactive
CCCCOP(=O)(OCCCC)C(Nc1ccccc1)c1ccc2c(c1)OCO2 (stereo unspecified)	NPY-Y2 antag 19 | NPY-Y1 antag ct inactive | NPY2 antag conf inactive
CCOC(=O)C(C(C)=O)C(c1ccc(OCCC(C)C)cc1)C(C(C)=O)C(=O)OCC (stereo unspecified)	NPY-Y2 antag 22 | NPY-Y1 antag ct inactive | NPY2 antag conf inactive

Screens from PubChem BioAssay.
